Shown are actives, neighbours in structure and some others; about 1.6% of the full set was active somewhere.
CFTR F508del cor: CFTR F508del correction in bronchial cells | hit rate 0.36% among 350,000 | AID 720511 | activity (quench increase), % at 7.58 µM | CFBE cells, YFP halide quenching; stimulated with forskolin plus potentiator P3; % fluorescence drop versus neutral controls;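 active = mean added fluorescence quench of at least 8% versus neutral control, with both replicates also reaching 8%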;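 also: cells transiently co-express mutant CFTR-F508del with the halide-sensitive YFP; corrector assay measuring rescue of mutant channel to the surface after 24 h compound exposure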
DNMT1 inh: DNMT1 (human) enzyme inhibition | AID 588458 | P26358 | hit rate 0.83% among 360,000 | inhibition (reported as % activation of signal), % at 10 µM | DNMT1 molecular beacon, Hinp1I cleavage, fluorescence; in the data active = inhibition above about 50%
SUMO1 PPI mod: SUMO1-SIM interaction modulation; SUMO1 binding to a labelled peptide, TR-FRET, 1 h; inhibition, % at 20 µM; hit rate 0.33% among 360,000; AID 602429; in the data active = inhibition above about 37%
Target sequence (P63165 whole entry, looked up): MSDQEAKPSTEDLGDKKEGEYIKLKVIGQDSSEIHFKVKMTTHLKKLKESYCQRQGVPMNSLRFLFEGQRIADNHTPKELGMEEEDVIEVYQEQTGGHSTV
Scp-1 inhibitor: inhibitors of human Scp-1 phosphatase; inhibition, % at 20 µM; Q9GZU7; Recombinant Scp1, phosphopeptide, malachite green phosphate absorbance; hit rate 0.88% among 340,000; AID 493091;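 active = inhibition above about 50% at 20 µM, limit read from the data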;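 also: plate controls were DMSO wells with enzyme for no effect and wells lacking enzyme for full effect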
Target sequence (Q9GZU7 76-261 limits assumed): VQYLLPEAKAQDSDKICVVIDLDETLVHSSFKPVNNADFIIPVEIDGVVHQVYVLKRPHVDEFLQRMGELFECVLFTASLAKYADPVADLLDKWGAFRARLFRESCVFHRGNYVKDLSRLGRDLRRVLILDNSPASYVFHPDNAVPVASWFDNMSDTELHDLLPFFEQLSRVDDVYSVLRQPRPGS
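System: truncated SCP-1 phosphatase (76-261aa); medium: Tris acetate buffer pH 5.5 with MgCl2 and Tween-20; incubation: 45 min room-temperature reaction, 5 min colour, 30 min stabiliser; compound: single 20 µM dose, 1% DMSO; reagent: Phosphorylated 17-residue peptide substrate; read-out: % inhibition at 20 µM; technique: colorimetric free-phosphate detection, absorbance 630 nm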
LMPTP inh: LMPTP (human) inhibition; hit rate 0.22% among 360,000; inhibition, % at 20 µM; recombinant LMPTP-A, OMFP fluorogenic substrate, fluorescence intensity;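 active = compounds that cut the enzyme signal by at least half of the control window in the single-dose screen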;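 also: plate controls were DMSO wells with enzyme plus substrate for no effect and substrate without enzyme for full effect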
Target sequence (P24666 whole entry, looked up): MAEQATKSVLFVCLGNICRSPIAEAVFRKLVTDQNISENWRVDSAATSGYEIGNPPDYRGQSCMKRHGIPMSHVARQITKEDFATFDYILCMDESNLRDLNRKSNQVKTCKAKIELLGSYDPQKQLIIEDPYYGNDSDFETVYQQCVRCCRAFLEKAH
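Test system – LMPTP-A enzyme · Amount – LMPTP-A at 0.625 nM final in the reaction · Buffer or medium – Bis-Tris pH 6.0, DTT, detergent · Reagent – OMFP 400 µM · Doses – single 20 µM dose · Schedule – reaction 50 min, room temperature, dark · Detection – fluorescence intensity of OMFP turnover product · Evaluation – percent inhibition versus substrate-only and uninhibited controls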
STEP block: STEP (human) phosphatase inhibition; inhibition, % at 20 µM; recombinant STEP, OMFP fluorogenic substrate, fluorescence; hit rate 0.25% among 360,000; AID 588621;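 active = inhibition at 20 µM, scaled per plate between control wells, above about 37%, limit read from the data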;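 also: 0% = DMSO with enzyme and substrate and 100% = substrate only without enzyme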
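Assay system: isolated STEP enzyme. Buffer or medium: pH 6.0 Bis-Tris with DTT and Tween 20. Also added: fluorogenic phosphatase substrate OMFP at 25 µM final. Dosing: 20 µM, 1% DMSO. Timing: 20 min reaction, room temperature, in the dark. Measured by: fluorescence intensity, excitation 480 nm, emission 540 nm. Evaluation: normalized % inhibition.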
DNMT1 confirm: DNMT1 inhibition confirmation, single concentration. inhibition, % at 10 µM. DNMT1 molecular beacon HinP1I cleavage, fluorescence. hit rate 8% among 2,300. shares compounds with DNMT1 inh;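 active = average inhibition of at least 30% in the single-concentration confirmation test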
DNMT1 interf: counter-screen for DNMT1 inhibitors: spectral interference; shares compounds with DNMT1 inh; DNMT1 molecular beacon spectral interference counterscreen, fluorescence 485/520; activation (fluorescence interference), % at 10 µM; hit rate 1% among 2,300; AID 602387;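 active = activation of at least 30% at 10 µM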;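 also: DNMT1 catalytic domain with a HinP1I cleavage step and a FAM/dabcyl DNA beacon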
Active calls of the source: *; nt = no result shown.

SMILES	CFTR F508del cor	DNMT1 inh	SUMO1 PPI mod	Scp-1 inhibitor	LMPTP inh	STEP block	DNMT1 confirm	DNMT1 interf
Cc1ccc(OCC(=O)Nc2nnc(S(=O)(=O)N3CCC(C)CC3)s2)cc1	-2	58*	3	3	7	2	-1	-3
O=C(O)CN1C(=O)/C(=C/c2ccc(SCc3ccccc3)o2)SC1=S	0	76*	4	59*	9	12	20	8
C=CCC[C@H](Cc1ccc(F)cc1)C(=O)OC[C@@H](Cc1c[nH]c2ccccc12)NC(=O)[C@@H](CC=C)CC(=O)N[C@@H](CO)Cc1ccccc1	4	-11	-5	-8	1	6	nt	nt
CC1=NN2C(=N)/C(=C\c3ccc(SCc4ccccc4)o3)C(=O)N=C2S1	nt	64*	5	20	3	5	3	2
Cc1ccc(NC(=O)c2ccc(NC(=O)c3ccccc3)cc2)cc1C	1	57*	19	-8	5	-2	4	5
CC(=O)NN1C(=O)/C(=C/c2ccc(Br)o2)SC1=S	nt	88*	24	30	1	20	13	5
O=C(C[C@@H]1C[C@H]2c3cc(NC(=O)c4cccnc4)ccc3O[C@H]2[C@H](CO)O1)NCc1ccncc1	-1	nt	nt	nt	nt	nt	nt	nt
CCOC(=O)c1cc(-c2ccc(C)cc2)n(CC(=O)NCc2ccco2)c1C	4	50*	0	-14	-1	1	-1	2
CCN(CC)S(=O)(=O)c1ccc(-c2nnc(SCC(=O)N3CCc4ccccc43)o2)cc1	nt	54*	-5	-5	-3	2	1	-2
COc1ccc(NC(=O)NC2(C(=O)N3CCOCC3)CCCCC2)cc1	0	54*	5	-9	0	-1	1	-3
CCCN1[C@@H]2Cn3c(ccc(-c4cccnc4)c3=O)[C@H]1[C@@H](C(=O)NC1CCC1)[C@@H]2CO	-2	nt	nt	nt	nt	nt	nt	nt
CC1(C)C(=O)Nc2ccccc2N1C(=O)COc1cccnc1[N+](=O)[O-]	-2	58*	-9	16	-1	2	5	2
Cc1ccc(S(=O)(=O)CCC(=O)OCC(=O)NCc2ccc(F)cc2)cc1	-1	3	4	nt	-1	-1	nt	nt
O=C(NC[C@H]1[C@H](c2ccccc2)[C@@H](CO)N1C(=O)C1CC1)NC1CCCC1	-2	nt	nt	nt	nt	nt	nt	nt
COc1ccc(S(=O)(=O)Nc2ccc3c(c2)C(=O)N([C@@H](C)CO)C[C@H](C)[C@@H](CN(C)C(=O)Nc2ccccc2)O3)cc1	-2	nt	nt	nt	nt	nt	nt	nt
Cc1ccc(/C=C2/C(=N)N3N=C(CC(=O)N4CCCC4)SC3=NC2=O)o1	1	2	-14	-5	1	0	nt	nt
Cc1nn(-c2cccc(Cl)c2)c(Cl)c1/C=N/NC(=O)c1cccs1	nt	72*	6	-2	13	-5	5	-1
COc1cccc(=O)c2c(C)n(CC(=O)c3ccccc3)c(C)c12	0	63*	5	18	18	4	0	1
Cc1ccc(NC(=O)CN2C(=O)NC3(CCCCCC3)C2=O)cc1Cl	3	-26	3	-10	2	-2	nt	nt
Cc1ccccc1NCC(=O)N=Nc1c(O)[nH]c2ccc([N+](=O)[O-])cc12	-5	-6	-14	1	0	4	nt	nt
O=C(C[C@H]1C=C[C@H](NC(=O)C2CC2)[C@H](CO)O1)NCc1ccccc1Cl	0	nt	nt	nt	nt	nt	nt	nt
Cc1ccc(S(=O)(=O)c2c(N)n(CCCN(C)C)c3nc4ccccc4nc23)cc1	0	-6	-9	-4	3	3	nt	nt
O=C(CC1CC1)Nc1ccc2c(c1)[C@@H]1C[C@@H](CC(=O)N3CCCCC3)O[C@H](CO)[C@@H]1O2	0	nt	nt	nt	nt	nt	nt	nt
Cc1cc(NC(=O)c2ccc(C)c([N+](=O)[O-])c2)no1	5	0	-10	-3	0	-1	nt	nt
O=C(Cn1cncc1-c1ccc([N+](=O)[O-])cc1)Nc1cccc2ccccc12	nt	50*	-14	13	6	2	7	-3
SMILES	CFTR F508del cor	DNMT1 inh	SUMO1 PPI mod	Scp-1 inhibitor	LMPTP inh	STEP block	DNMT1 confirm	DNMT1 interf
NNC(=O)c1nc[nH]c1C(=O)Nc1ccccc1	1	66*	2	-1	-3	0	0	16
O=C1CC(c2ccco2)Sc2nc3ccccc3n21 (stereo not drawn)	nt	56*	11	0	1	7	5	5
C[C@H]1CCCCO[C@H](CN(C)Cc2ccccc2)[C@@H](C)CN([C@@H](C)CO)C(=O)c2cc(NC(=O)CCC(F)(F)F)ccc2O1	3	65*	2	nt	0	1	5	4
CC(C=NNC(=O)C(=O)NN=CC(C)=Cc1ccccc1)=Cc1ccccc1	nt	63*	-4	-10	-1	0	2	4
CCOC(=O)C1=C(C)N=c2s/c(=C\c3ccc(OCC(=O)O)cc3)c(=O)n2C1c1ccccc1 (stereo not drawn)	2	26	-8	1	0	2	nt	nt
C[C@H]1CCCCO[C@H](CN(C)C(=O)Nc2ccc(F)cc2)[C@@H](C)CN([C@@H](C)CO)C(=O)c2cc(NS(=O)(=O)c3ccccc3)ccc2O1	-3	nt	nt	nt	nt	nt	nt	nt
CC(=O)NN1C(=O)/C(=C\c2ccc(Br)o2)SC1=S	nt	81*	25	6	2	17	2	2
COc1ccc(N=C2S/C(=C\c3ccc(N4CCOCC4)o3)C(=O)N2CCc2c[nH]c3ccccc23)cc1	nt	-11	-33	nt	4	-27	nt	nt
NC1=C(Cl)C(=O)c2ccccc2C1=O	2	-7	-49	-2	2	1	nt	nt
Cc1nn(Cc2ccc(Cl)c(Cl)c2)c(C)c1NC(=O)c1cc(-c2ccc3c(c2)OCO3)on1	nt	76*	0	3	4	1	3	-2
COc1cc(C=c2c3ccccc3n3c2cc(-c2ccccc2)[n+]3C)cc(OC)c1OC	-2	18	-17	10	8	4	nt	nt
Cc1cc(C)cc(NC(=O)CN2C(=O)COc3ccc(S(=O)(=O)N4CCCC4)cc32)c1	2	-1	5	-5	-1	0	nt	nt
O=C(Cc1ccccc1)N1CC(=O)N2[C@H](C1)[C@@H](c1ccc(-c3cccc(F)c3)cc1)[C@@H]2CO	2	nt	nt	nt	nt	nt	nt	nt
